The source made the active and inactive calls.
Columns and labels:
[1] = target: T1, Cholesteryl ester transfer protein (Homo sapiens) (UniProt P11597); assay: Inhibition of human recombinant CETP-mediated cholesteryl ester transfer activity at 100 uM after 1 hr by fluorescent cholesteryl esters transfer assay relative to control
T1 sequence (whole entry): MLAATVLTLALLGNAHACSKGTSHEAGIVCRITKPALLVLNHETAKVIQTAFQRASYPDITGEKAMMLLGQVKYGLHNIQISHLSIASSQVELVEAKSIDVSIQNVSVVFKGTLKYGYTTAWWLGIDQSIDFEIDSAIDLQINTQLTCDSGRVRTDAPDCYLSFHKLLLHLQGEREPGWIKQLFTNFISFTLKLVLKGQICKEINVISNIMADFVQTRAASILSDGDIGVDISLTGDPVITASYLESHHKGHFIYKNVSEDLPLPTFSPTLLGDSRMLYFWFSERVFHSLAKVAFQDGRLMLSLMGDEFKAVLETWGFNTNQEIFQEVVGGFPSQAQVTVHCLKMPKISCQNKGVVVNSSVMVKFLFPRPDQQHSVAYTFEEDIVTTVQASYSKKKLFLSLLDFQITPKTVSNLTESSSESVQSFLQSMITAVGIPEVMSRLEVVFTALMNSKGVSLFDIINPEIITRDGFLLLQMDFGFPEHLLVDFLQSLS

[2] = target: T2, Cholesteryl ester transfer protein (Homo sapiens, UniProt P11597); assay: Inhibition of human recombinant CETP-mediated cholesteryl ester transfer activity after 1 hr by fluorescent cholesteryl esters transfer assay
T2 sequence (P11597 whole entry): T1 sequence (whole entry)

[3] = test system: Mus musculus; assay: Increase in HDL-cholesterol level in C57BL/6 mouse expressing cynomolgus monkey CETP gene assessed as change in HDL-C level at 10 mg/kg, po BID measured 24 hrs after first dose; assay type: functional
[4] = test system: Mus musculus; assay: Increase in HDL-cholesterol level in C57BL/6 mouse expressing cynomolgus monkey CETP gene assessed as change in HDL-C level administered orally twice daily and measured 24 hrs after first dose; assay type: functional, organism-based
Procedure, shortened: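 Pre-dose retro-orbital bleed. Dosed 10 mg/kg PO BID at 0 and 7 h in DMSO/cremophor/saline (4:4:92). Terminal cardiac-puncture bleed at 24 h. HDL-C by enzymatic kit; change from baseline, mean of 5 mice. A change of 5 mg/dL or less was generally considered not significant.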

[5] = test system: Mus musculus; assay: Increase in HDL-cholesterol level in C57BL/6 mouse expressing cynomolgus monkey CETP gene assessed as change in HDL-C level at 0.3 mg/kg, po BID measured 24 hrs after first dose; assay type: functional
Procedure, shortened: (§1)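 Baseline retro-orbital bleed. Oral BID dosing in DMSO/cremophor/saline (4:4:92). Euthanized 24 h after the first dose with cardiac-puncture bleed. HDL-C by enzymatic kit on pre- and post-dose samples. Change from baseline reported as mean ± SEM, 9 mice per dose.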

[6] = test system: Mus musculus; assay: Increase in HDL-cholesterol level in C57BL/6 mouse expressing cynomolgus monkey CETP gene assessed as change in HDL-C level at 1 mg/kg, po BID measured 24 hrs after first dose; assay type: functional; procedure, shortened: as §1
[7] = test system: Mus musculus; assay: Increase in HDL-cholesterol level in C57BL/6 mouse expressing cynomolgus monkey CETP gene assessed as change in HDL-C level at 3 mg/kg, po BID measured 24 hrs after first dose; assay type: functional; procedure, shortened: as §1
[8] = Blood clearance in C57BL/6 mouse at 0.6 mg/kg, iv and 2 mg/kg, po; assay type: ADME, organism-based; details: whole blood
Procedure, shortened: (§2)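 Male C57BL/6 mice. IV dosing at 0.6 mg/kg, formulated in DMSO:PEG400:water (10:55:35, v/v/v). Oral dosing at 2 mg/kg, formulated in DMSO:cremophor:saline (2:4:94, v/v/v). Reported parameters were blood clearance, volume of distribution, terminal half-life, IV- and PO-normalized AUC, Cmax and Tmax in plasma after oral dosing, and oral bioavailability.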

[9] = Volume of distribution in C57BL/6 mouse at 0.6 mg/kg, iv and 2 mg/kg, po; assay type: ADME, organism-based; details: in vivo; procedure, shortened: as §2
[10] = test system: Mus musculus; assay: Terminal half life in C57BL/6 mouse at 0.6 mg/kg, iv and 2 mg/kg, po; assay type: ADME, organism-based; details: in vivo; procedure, shortened: as §2
[11] = test system: Mus musculus; assay: Dose-normalized AUC in C57BL/6 mouse at 0.6 mg/kg, iv; assay type: ADME, organism-based; design: dose 0.6 mg/kg, route intravenous; details: in vivo; procedure, shortened: as §2
[12] = test system: Mus musculus; assay: Dose-normalized AUC in C57BL/6 mouse at 2 mg/kg, po; assay type: ADME, organism-based; design: dose 2 mg/kg, route oral; details: in vivo; procedure, shortened: as §2
[13] = Cmax in C57BL/6 mouse at 2 mg/kg, po; assay type: ADME, organism-based; design: dose 2 mg/kg, route oral; details: in vivo; procedure, shortened: as §2
[14] = Tmax in C57BL/6 mouse at 2 mg/kg, po; assay type: ADME, organism-based; design: dose 2 mg/kg, route oral; details: in vivo; procedure, shortened: as §2
[15] = Oral bioavailability in C57BL/6 mouse at 2 mg/kg; assay type: ADME, organism-based; details: in vivo; procedure, shortened: as §2

Row | Structure (SMILES) | inhibition [1] [%] | IC50 [2] [µM] | Activity [3] | further results
1 | CC[C@H]1[C@@H](c2cc(C(F)(F)F)cc(C(F)(F)F)c2)OC(=O)N1Cc1cc(C(F)(F)F)ccc1-c1cc(C(C)C)ccc1OC (racemic) | 87 | 0.268 |  | 
2 | COC(=O)N(Cc1cc(C(F)(F)F)cc(C(F)(F)F)c1)Cc1cc(C(F)(F)F)ccc1-c1cc(C(C)C)ccc1OC | 87 | 0.126 | 15 mg/dL | 
3 | COc1cc(F)c(C(C)C)cc1-c1ccc(C(F)(F)F)cc1CN1C(=O)O[C@H](c2cc(C(F)(F)F)cc(C(F)(F)F)c2)C1(C)C | 94 |  | 17 mg/dL | 
4 | COc1cc(F)c(C(C)C)cc1-c1ccc(C(F)(F)F)cc1CN1C(=O)O[C@H](c2cc(C(F)(F)F)cc(C(F)(F)F)c2)[C@@H]1C [ANACETRAPIB] |  |  |  | Activity [4]: Dose-dependent effect; Activity [5]: 14 mg/dL; Activity [6]: 16.4 mg/dL; Activity [7]: 21.7 mg/dL; clearance [8]: 11 mL/min/kg; Vd [9]: 2 L/kg; beta t1/2 [10]: 3.6 h; AUC/dose [11]: 2.4 µM·kg·h/mg; AUC/dose [12]: 0.356 µM·kg·h/mg; Cmax [13]: 280 nM; Tmax [14]: 1 h; bioavailability [15]: 15%
5 | COc1ccc(C(C)C)cc1-c1ccc(C(F)(F)F)cc1CN1C[C@@H](c2cc(C(F)(F)F)cc(C(F)(F)F)c2)OC1=O | 93 | 0.093 | inactive | 
6 | COc1ccc(C(C)C)cc1-c1ccc(C(F)(F)F)cc1CN1C(=O)O[C@@H](c2cc(C(F)(F)F)cc(C(F)(F)F)c2)[C@H]1C | 8 |  |  | 
7 | CC[C@@H]1[C@@H](c2cc(C(F)(F)F)cc(C(F)(F)F)c2)OC(=O)N1Cc1cc(C(F)(F)F)ccc1-c1cc(C(C)C)ccc1OC (racemic) | 49 |  |  | 
8 | COc1cc(F)c(C(C)C)cc1-c1ccc(C(F)(F)F)cc1CN1C[C@@H](c2cc(C(F)(F)F)cc(C(F)(F)F)c2)OC1=O | 97 | 0.0256 | 6.3 mg/dL | 
9 | COC(=O)N(Cc1cc(C(F)(F)F)cc(C(F)(F)F)c1)Cc1cc(C(F)(F)F)ccc1-c1cc(C(C)C)c(F)cc1OC | 88 |  | 15 mg/dL | 
10 | COc1ccc(C(C)C)cc1-c1ccc(C(F)(F)F)cc1CN1C(=O)O[C@H](c2cc(C(F)(F)F)cc(C(F)(F)F)c2)[C@H]1C | 90 |  |  | 
11 | COc1cc(F)c(C(C)C)cc1-c1ccc(C(F)(F)F)cc1CN1C(=O)O[C@@H](c2cc(C(F)(F)F)cc(C(F)(F)F)c2)C1(C)C | 21 |  |  | 
12 | COc1ccc(C(C)C)cc1-c1ccc(C(F)(F)F)cc1CN1C(=O)O[C@@H](c2ccccc2)[C@H]1C | 90 | 5.67 |  | 
13 | COc1ccc(C(C)C)cc1-c1ccc(C(F)(F)F)cc1CN1C(=O)O[C@H](c2ccccc2)[C@@H]1C | 94 | 0.0393 | 6.3 mg/dL | 
14 | COc1cc(F)c(C(C)C)cc1-c1ccc(C(F)(F)F)cc1CN1C(=O)O[C@](C)(c2cc(C(F)(F)F)cc(C(F)(F)F)c2)[C@@H]1C | 46 |  |  | 
15 | COc1ccc(C(C)C)cc1-c1ccc(C(F)(F)F)cc1CN1C(=O)O[C@@H](c2cc(C(F)(F)F)cc(C(F)(F)F)c2)[C@@H]1C | 20 |  |  | 
